ChEMBL document CHEMBL1275280, “Synthesis, structural elucidation and DNA-dependant protein kinase and antiplatelet studies of 2-amino-[5, 6, 7, 8-mono and 7, 8-di-substituted]-1,3-benzoxazines” (Eur J Med Chem, 2010)
Calls of active or inactive are those of the source. No cut-off for these calls is given here.

Columns and labels:
Platelet = test: Inhibition of collagen-induced platelet aggregation in human venous blood by optical method based aggregometry; format: functional, tissue-based
[1] = Inhibition of DNA-dependent protein kinase at 2 uM
Method in brief: (§1)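 Compound in DMSO was added in place of water, at final concentrations of 1.6–4.0. The reaction was stopped with termination buffer and captured on a biotin membrane. After washing, scintillation counts gave percent inhibition relative to the full-reaction positive control (n = 3).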

[2] = Inhibition of DNA-dependent protein kinase at 1.6 uM; method in brief: as §1
[3] = Inhibition of DNA-dependent protein kinase at 4 uM; method in brief: as §1

SMILES | IC50 (Platelet) | also measured
Cc1c(OCCBr)ccc2c(=O)nc(N3CCCCC3)oc12 | 61 µM | 
O=c1nc(N2CCOCC2)oc2ccc(OCc3cccnc3)cc12 | ≥ 90 µM | 
Cc1c(OCCN2CCN(C)CC2)ccc2c(=O)nc(N3CCCCC3)oc12 | 36 µM | 
Cc1c(OCc2ccncc2)ccc2c(=O)nc(N3CCOCC3)oc12 | 4 µM | inhibition [1]: Active
Cc1c(O)ccc2c(=O)nc(N3CCSCC3)oc12 | ≥ 100 µM | 
Cc1c(OCc2ccccn2)ccc2c(=O)nc(N3CCOCC3)oc12 | 34 µM | inhibition [2]: Active
Cc1c(OCCN2CCN(C)CC2)ccc2c(=O)nc(N3CCOCC3)oc12 |  | inhibition [3]: Active
Cc1c(OCCN2CCN(C)CC2)ccc2c(=O)nc(N3CCSCC3)oc12 | 47 µM | 
CN1CCN(CCOc2ccc3oc(N4CCOCC4)nc(=O)c3c2)CC1 | ≥ 86 µM | inhibition [3]: inactive
O=c1nc(N2CCOCC2)oc2cc(OCc3ccncc3)ccc12 | 45 µM | 
O=c1nc(N2CCOCC2)oc2cccc(OCCCl)c12 | ≥ 100 µM | 
O=c1nc(N2CCOCC2)oc2cccc(OCc3cccnc3)c12 | ≥ 100 µM | 
O=c1nc(N2CCOCC2)oc2ccc(OCc3ccccc3)cc12 | ≥ 100 µM | 
Cc1c(O)ccc2c(=O)nc(C3CCNCC3)oc12 | ≥ 90 µM | 
CN1CCN(CCOc2cccc3oc(N4CCOCC4)nc(=O)c23)CC1 | ≥ 100 µM | inhibition [3]: inactive
O=c1nc(N2CCOCC2)oc2cc(OCc3cccnc3)ccc12 | 70 µM | 
O=c1nc(N2CCOCC2)oc2ccc(OCCCl)cc12 | 87 µM | 
O=c1nc(N2CCOCC2)oc2cccc(OCc3ccccc3)c12 | ≥ 100 µM | 
CN1CCN(CCOc2ccc3c(=O)nc(N4CCOCC4)oc3c2)CC1 |  | inhibition [3]: Active
O=c1nc(N2CCOCC2)oc2cc(OCc3ccccn3)ccc12 | 75 µM | 
O=c1nc(N2CCOCC2)oc2c(-c3ccccc3)cccc12 |  | inhibition [1]: Active
Cc1c(OCc2cccnc2)ccc2c(=O)nc(N3CCOCC3)oc12 | 2 µM | inhibition [3]: Active
Cc1c(OCCBr)ccc2c(=O)nc(N3CCSCC3)oc12 | 75 µM | 
O=c1nc(N2CCOCC2)oc2ccc(OCCBr)cc12 | 83 µM | 

Second part, led by results:

IC50 (Platelet) | SMILES | also measured
22 µM | O=c1nc(N2CCOCC2)oc2c(OCc3cccnc3)cccc12 | 
70 µM | O=c1nc(N2CCOCC2)oc2c(OCc3ccncc3)cccc12 | 
36 µM | Cc1c(OCCCl)ccc2c(=O)nc(N3CCOCC3)oc12 | 
70 µM | O=c1nc(N2CCOCC2)oc2c(OCCBr)cccc12 | 
80 µM | CN1CCN(CCOc2cccc3c(=O)nc(N4CCOCC4)oc23)CC1 | inhibition [3]: Active
60 µM | O=c1nc(N2CCOCC2)oc2c(OCCCl)cccc12 | 
85 µM | CCOc1ccc2c(=O)nc(N3CCOCC3)oc2c1 | 
70 µM | CC(C)c1cccc2c(=O)nc(N3CCOCC3)oc12 | 
53 µM | O=c1nc(N2CCOCC2)oc2c(OCc3ccccc3)cccc12 | 
80 µM | O=c1nc(N2CCOCC2)oc2cc(F)ccc12 | 
